CRFR2-BP antag: blocks CRF-induced signaling of the CRF-BP/CRF-R2 complex | HEK293 CRF-R2/CRF-BP, CRF-induced calcium fluorescence | inhibition, % at 11.8 µM | 350,000 compounds, 0.59% hits;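 active means inhibition of the ligand-induced calcium signal above about 50% at the single tested concentration, limit read from the data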
CRFBP-R2 agonist: agonists of human CRF-binding protein/CRF-R2 receptor complex | HEK293 CRF-R2/CRF-BP, calcium dye fluorescence (FLIPR); percent of saturating CRF peptide response | activation, % at 13.2 µM | 350,000 compounds, 0.46% hits | AID 588473;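 active means activation of at least 50%, plus an integration ratio under a set limit after plate pattern correction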;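 further: plate controls were neutral control wells without compound for no effect and CRF at EC100 for full effect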
iPSC survival up: hiPSC single-cell survival enhancement; survival enhancement, % at 20 µM; ATPlite luminescence; 100% = ROCK inhibitor wells, 0% = DMSO; 360,000 compounds, 0.044% hits; in the data active means survival enhancement above about 18%;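 further: cells exposed to compounds for 16 hours before the ATP read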
Cardio protect: protects H9c2 cardiomyocytes from peroxide injury. H2O2 injury protection, ATPLite, 2 h. protection from H2O2 cell death, % at 20 µM. 360,000 compounds, 0.63% hits;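 active means compounds giving at least 50% protection of heart cells from peroxide-induced death in the single-dose screen, raw or plate-pattern-corrected value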;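 further: 0% = DMSO wells with peroxide and 100% = DMSO wells without peroxide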
beta cell repl: inducers of beta-cell replication in MIN6 cells; 330,000 compounds, 0.29% hits; proliferation, % at 10 µM; AID 2380; MIN6 cells proliferation, ATPlite luminescence, 48 h; cells starved in 0.2% serum; 100% = growth in 10% serum;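 active means compounds whose signal lies at least 3.5 SD above the mean of all wells on their plate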;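 further: 0% = DMSO-treated cells in low-serum medium and 100% = 10% serum control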
UCH37 inh: human UCH37 deubiquitinating enzyme inhibition. inhibition, % (concentration not given with the values). 330,000 compounds, 0.33% hits. purified proteasome/UCH37, Ub-AMC cleavage fluorescence;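 active means mean inhibition over replicate wells above about 20%, limit read from the data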;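 further: 0% = compound-free wells with enzyme and 100% = wells lacking proteasome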
Target sequence (Q9Y5K5 whole entry, looked up): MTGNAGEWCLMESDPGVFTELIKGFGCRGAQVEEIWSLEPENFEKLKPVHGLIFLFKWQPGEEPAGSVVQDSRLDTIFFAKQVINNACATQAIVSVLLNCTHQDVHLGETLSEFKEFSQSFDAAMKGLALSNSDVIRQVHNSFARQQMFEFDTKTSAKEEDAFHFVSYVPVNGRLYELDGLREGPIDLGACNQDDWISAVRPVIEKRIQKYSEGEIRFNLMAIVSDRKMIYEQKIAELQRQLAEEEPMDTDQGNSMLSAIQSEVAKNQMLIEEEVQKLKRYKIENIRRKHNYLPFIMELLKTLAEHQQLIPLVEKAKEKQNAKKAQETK
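system = Proteasome-associated human UCH37 deubiquitinase | amount = 0.15 nM proteasome as dispensed | medium = pH 7.4 Tris-HCl (50 mM) with ovalbumin, ATP-MgCl2, DTT | incubation = 30 min preincubation with enzyme, 25 min cleavage at room temperature | detection = AMC fluorescence 355/460 nm | read-out basis = percent inhibition | controls = no-proteasome and no-compound wells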
* = called active by the depositor; / = not tested or not shown. Shown are actives, neighbours in structure and some others; about 2.1% of the full set was active somewhere.

SMILES	CRFR2-BP antag	CRFBP-R2 agonist	iPSC survival up	Cardio protect	beta cell repl	UCH37 inh
O=C(NNC(=O)c1cccc(S(=O)(=O)N2CCCCC2)c1)c1ccccc1	103*	0	1	-3	-3	3
COc1ccccc1NC1=C(N2CCCCC2)C(=O)c2ccccc2C1=O	8	2	-4	-16	0	52*
CCN(CC)c1ccc2c(c1)OC(N)=C(C#N)C2c1cccnc1 (stereo unspecified)	-183	181*	-1	3	0	5
O=C(NN=Cc1cccnc1)c1ccc(S(=O)(=O)N2CCCCCC2)cc1	/	/	/	/	/	-11
Cc1ccc(S(=O)(=O)Nc2ccc3ccccc3c2[N+](=O)[O-])cc1	90*	-9	0	-6	/	8
COc1ccc(S(=O)(=O)N(C)CC(=O)NC2CC2)cc1OC	2	1	0	-3	-1	4
C/C(=N\NC(=O)c1ccccc1OCc1ccc(F)cc1)c1ccccn1	6	-1	0	53*	-8	/
O=C1Nc2ccccc2N(O)N1c1cc(-c2cccc(Cl)c2)no1	50*	49	-1	-1	-2	3
Oc1ccc(-c2nc3ccc4ccccc4c3c3c2CCC3)cc1O	-49	2	-1	88*	-5	-14
O=c1nc(N/N=C/C=C/c2ccccc2)cn[nH]1	98*	1	0	-5	0	/
COc1ccc([N+](=O)[O-])cc1C=NNC(=O)CNC(=O)c1cccc(F)c1	/	/	/	/	/	5
COc1ccc(C(NC(=O)c2ccc(=O)[nH]c2)C(=O)Nc2ccc(C(C)C)cc2)cc1 (stereo unspecified)	-26	58*	-3	-4	2	3
COc1ccc(Cl)cc1NC(=O)CN(C)C(=O)Cn1[nH]c(=O)c2ccccc2c1=O	1	0	0	84*	-1	0
COc1ccc(NC2CCCN(C(=O)c3cccc(C)n3)C2)cc1OC (stereo unspecified)	103*	1	0	-1	1	0
CCc1noc(C)c1C(=O)N1CCN(S(=O)(=O)c2cc(C)ccc2C)CC1	-6	0	1	2	5	-2
CON=CNC(=O)c1ccc([N+](=O)[O-])c(CS(=O)(=O)c2ccc(Cl)cc2)c1	/	/	/	/	/	2
Brc1ccccc1-n1nnc(-c2nccs2)n1	2	-1	0	-14	0	25*
O=C(NN=Cc1cccnc1)c1cccc(Cl)c1	/	/	/	/	/	-1
CN1CCN(c2nc(-c3ccccc3O)nc3ccccc23)CC1	-18	0	0	25	-2	8
CC(=NNC(=O)c1c(Cl)cnn1C)c1cccc(NC(=O)c2ccc(C)cc2)c1	/	/	/	/	/	2
O=C(NN=Cc1ccncc1)c1nc(-c2ccccc2)n2c1CCCCC2	/	/	/	/	/	6
COc1cc(/C=C2\SC(=O)N(c3cccc(Cl)c3)C2=O)cc([N+](=O)[O-])c1O	54*	-6	0	-18	-2	7
CC(C)(C)OC(=O)N1CCCN(C(=O)Nc2cccc(Cl)c2)CC1	113*	1	0	-1	-1	3
CC(=O)Nc1ccc(C(C)=NNc2nc(Nc3ccccc3)nc(N3CCOCC3)n2)cc1	/	/	/	/	/	2
O=C(c1cc2nc(-c3ccc(F)cc3)cc(C(F)(F)F)n2n1)N1CCOCC1	54*	0	0	-10	-1	-11
SMILES	CRFR2-BP antag	CRFBP-R2 agonist	iPSC survival up	Cardio protect	beta cell repl	UCH37 inh
CC1CC(C)CN(CCCCOc2ccc([N+](=O)[O-])cc2)C1 (stereo unspecified)	-5	2	-2	3	0	1
COc1cc(/C=N\NC(=O)c2cccnc2)ccc1OC(=O)c1ccccc1Cl	2	0	0	55*	-1	/
Cc1ccc(NS(=O)(=O)c2cccc3nsnc23)cc1	75*	-1	0	1	-2	5
N#Cc1ccccc1OCC(=O)Nc1nc(-c2ccccn2)cs1	9	-2	6	63*	/	/
O=C(CCCc1cccs1)Nc1ccc2c(c1)OCO2	58*	2	0	1	-1	-1
CCOC(=O)COc1cccc(C2NC(=O)c3ccccc3O2)c1 (stereo unspecified)	0	1	0	83*	-2	1
COc1ccc(NC(=O)COc2ccc(/C=N/NC(=O)c3cccnc3)cc2OC)cc1	-10	-1	-1	39	-3	/
CCOc1ccc(C(C(=O)NCC2CCCO2)N(Cc2cccs2)C(=O)c2snc(C(N)=O)c2N)cc1 (stereo unspecified)	-9	0	0	68*	1	-34
O=c1cc(-c2cccs2)oc2ccc(Cl)cc12	-22	-2	1	2	1	-60
CCSc1nnc(NC(=O)c2ccc(Br)s2)s1	-8	8	-3	-9	-1	-5
C(=Nc1nccs1)c1c[nH]c2ccccc12	/	/	/	/	/	7
Cc1nc2c(C(=O)NCCc3ccccc3)c[nH]n2c(=O)c1Cl	51*	-3	2	1	-2	-1
Cc1nn(-c2ccccc2)c(Cl)c1CN(C(=O)CCl)c1ccc(Cl)cc1	78*	0	-3	-10	/	5
O=C1C(Cl)=C(Nc2ccccc2)C(=O)c2ccccc21	83*	-2	0	-14	/	6
Cc1c(NS(=O)(=O)c2ccc(Br)cc2)c(=O)n(-c2ccccc2)n1C	13	-3	0	-5	-2	3
Nc1nn2c(-c3ccccc3)cc(=O)[nH]c2c1N=Nc1ccc(Br)cc1	73*	-1	-1	31	/	8
O=C(Nc1cccc(NC(=O)c2ccc(Br)o2)n1)c1ccc(Br)o1	26	-2	0	4	0	-5
O=C(O)C1C2C=CC(O2)C1C(=O)Nc1ccc(S(=O)(=O)N2CCc3ccccc32)cc1 (stereo unspecified)	2	-1	-4	3	-1	3
CCOC(=O)c1oc2ccccc2c1NC(=O)COc1ccc(F)cc1	-1	1	3	-13	9.7*	-64
COC(=O)c1ccc(C2C(C(=O)c3cc4ccccc4o3)=C(O)C(=O)N2CCCN(C)C)cc1 (stereo unspecified)	114*	0	-2	7	-1	6
O=C(CCCc1ccccc1)Nc1nncs1	64*	-1	5	6	-3	-2
O=S(=O)(NC1CCCC1)c1ccc(S(=O)(=O)NC2CCCC2)cc1	-71	56*	-3	-6	-1	1
O=C(Cn1ccc(C(F)(F)F)n1)NN=Cc1cccs1	/	/	/	/	/	2
COc1cc(C=Nn2nnnc2N)ccc1OCc1c(C)no[n+]1[O-]	/	/	/	/	/	-5
CCn1cc(C(=O)Nc2ccc3c(c2)OCCO3)c2cc(OC)c(OC)cc2c1=O	7	-1	-1	24	1	6
Cc1cc(C)n2nc(C(=O)NN=Cc3ccc(O)cc3)nc2n1	/	/	/	/	/	3
O=C(COc1cccc(NC(=O)c2cccc([N+](=O)[O-])c2)c1)c1ccc(F)cc1	-6	-1	-1	78*	-5	-1
CCOC(=O)C1=C(C)N=c2s/c(=C/c3ccccc3)c(=O)n2C1c1ccc(OC)c(OC)c1 (stereo unspecified)	-11	6	-1	5	-3	/

Bioassay records as filed in PubChem.
